Measured values: ChEMBL document CHEMBL1955811, “Inhibition of colony-stimulating-factor-1 signaling in vivo with the orally bioavailable cFMS kinase inhibitor GW2580” (Proc Natl Acad Sci U S A, 2005)
Active and inactive are the calls of the source. The calls are words filed in the database; no cut-off is given here.

Tests used:
NFS-60 [1] = assay: Antitumor activity in mouse M-NFS-60 cells allografted in CD-1 nude mouse assessed as inhibition of tumor cell growth in peritoneal cavity at 80 mg/kg, po BID starting 1 hr before challenge for 4 days measured after 4 days; assay type: functional, organism-based; parameters: dose 80 mg/kg
Summary of the method: (§1)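 CD-1 nude female mice (22-26 g); 1 × 10^7 M-NFS-60 cells in PBS injected i.p. Oral dosing b.i.d. at 20 and 80 mg/kg as a suspension in 0.5% hydroxypropylmethylcellulose/0.1% Tween 80 (0.2 ml per mouse), starting 1 h before cell injection. Peritoneal cells recovered by cold PBS-heparin lavage on day 4 and counted by hemocytometer after crystal violet dilution. Mean ± SEM; Dunnett's test.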

Monocyte [2] = assay: Effect on LPS-induced IL-6 production in human monocytes at 0.03906 to 20 uM preincubated for 30 mins before LPS stimulation measured after 20 hrs by ELISA; assay type: functional, cell-based
Mus musculus [3] = assay: Inhibition of thioglycolate-induced macrophage influx into peritoneal cavity in mouse at 80 mg/kg, po BID administered 7 days before and 4 days after thioglycolate challenge; assay type: functional
Summary of the method: (§2)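 Female C3H/HEN mice (22-26 g) were dosed orally with compound suspended in 0.5% hydroxypropylmethylcellulose/0.1% Tween 80 (0.2 ml per mouse). Thioglycolate (1.5 ml) was injected i.p. on day 0. On day 4, the peritoneum was lavaged with 5 ml cold PBS containing 40 units/ml heparin, and cells were counted by hemocytometer in 0.1% crystal violet. Data are mean ± SEM; Dunnett's test.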

Mus musculus [4] = assay: Inhibition of LPS-stimulated IL-6 production in CSF-1 primed mouse at 40 mg/kg, po administered 0.5 hr before LPS challenge post CSF-1 priming measured […] after LPS challenge; assay type: functional
NCI-N87 = assay: Growth inhibition of serum-stimulated human NCI-N87 cells after 3 days by spectrophotometry; assay type: functional, cell-based; details: NCI-N87, 72 h
Summary of the method: (§3)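 Cells cultured so that added serum or growth factor gave linear growth. Compound tested as a 10- to 12-point dose-response with a top concentration of 20 μM.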

NFS-60 [5] = assay: Antitumor activity in mouse M-NFS-60 cells allografted in po dosed CD-1 nude mouse assessed as inhibition of tumor cell growth in peritoneal cavity compound starting 1 hr before challenge twice a day for 4 days measured after 4 days; assay type: functional, organism-based; summary of the method: as §1
[6] = Growth inhibition of CSF1-stimulated mouse M-NFS-60 cells after 3 days by spectrophotometry; assay type: functional; details: NFS-60, 72 h; summary of the method: as §3
Mus musculus [7] = assay: Inhibition of thioglycolate-induced macrophage influx into peritoneal cavity in mouse at 20 mg/kg, po BID starting 1 hr before thioglycolate challenge for 4 days; assay type: functional; summary of the method: as §2
Osteoclast [8] = assay: Inhibition of human osteoclast degradation of bone assessed as bone slice resorbed at 1 uM after 3 days by immunocytochemistry (reference value: 26.6 +/- 4.7 %); assay type: functional; details: 72 h
[9] = target: Protein kinase C beta type (Homo sapiens, UniProt P05771); assay: Inhibition of human PKCb1 catalytic domain after by scintillation counting
Summary of the method: (§4)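 Catalytic domains of the human kinases were expressed, isolated and assayed with ATP and the appropriate substrate. Compound was tested as a 10- to 12-point dose-response up to a maximal 20 μM.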

Osteoclast [10] = assay: Inhibition of human osteoclast degradation of bone assessed as reduction in 23C6(+) cells with more than 3 nuclei per cm2 of bone at 10 uM after 3 days by immunocytochemistry (reference value: 854 +/- 122 cells/cm2 of bone); assay type: functional
Mus musculus [11] = assay: Inhibition of thioglycolate-induced macrophage influx into peritoneal cavity in mouse at 20 to 80 mg/kg, po BID; assay type: functional, organism-based; details: TDE = time-dependent effect; summary of the method: as §2
[12] = system: Peritoneal macrophage cell; assay: Effect on LPS-induced IL-6 production in mouse intraperitoneal macrophages pretreated with CSF-1 at 0.03906 to 20 uM compound incubated for 30 mins before LPS stimulation measured after 20 hrs by ELISA; assay type: functional, cell-based
[13] = Protein binding in cell-culture media with mouse plasma at 3 uM; assay type: ADME, cell-free; details: read-out: PB (converted)
Summary of the method: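 Compound at 3 μM was added to triplicate samples and incubated 1 h at 37°C. Samples were centrifuged through a 30,000-MW filter (1,500 × g, 15 min, 4°C). Percent bound was calculated from compound concentrations in the filtrate and retentate.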

Rattus norvegicus [14] = species: Rattus norvegicus; assay: Inhibition of PTH-induced Wistar rat calvarial bone degradation assessed as reduction in DPPD level in media at 1 to 100 uM after 48 hrs; assay type: functional
Summary of the method: (§5)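 Rat calvaria incubated with PTH plus compound for two consecutive 48-h periods. Medium from the second period assayed for deoxypyridinoline crosslinks (DPPD).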

Monocyte [15] = assay: Inhibition of CSF-1-stimulated growth of freshly isolated human monocytes at 1 uM preincubated for 30 mins before inducer addition measured after 5 days by WST-1 method; assay type: functional; details: read-out: GI
Mus musculus [16] = assay: Inhibition of LPS-stimulated TNF production in CSF-1 primed mouse at 20 to 80 mg/kg, po administered 4.5 hr before LPS challenge and CSF-1 priming measured […] after LPS challenge; assay type: functional, organism-based
Mus musculus [17] = assay: Inhibition of thioglycolate-induced macrophage influx into peritoneal cavity in mouse at 20 mg/kg, po BID administered 7 days before and 4 days after thioglycolate challenge; assay type: functional; summary of the method: as §2
Macrophage [18] = assay: Effect on LPS-induced IL-6 production in CSF-1-stimulated human macrophages at 0.03906 to 20 uM preincubated for 30 mins before LPS stimulation measured after 20 hrs by ELISA; assay type: functional, cell-based
Monocyte [19] = assay: Inhibition of GMCSF-stimulated growth of freshly isolated human monocytes at 1 uM preincubated for 30 mins before inducer addition measured after 5 days by WST-1 method; assay type: functional; details: read-out: GI
A549 = assay: Growth inhibition of serum-stimulated human A549 cells after 3 days by spectrophotometry; assay type: functional, cell-based; details: A549, 72 h; summary of the method: as §3
Macrophage [20] = assay: Effect on LPS-induced PGE2 production in CSF-1-stimulated human macrophages at 0.03906 to 20 uM preincubated for 30 mins before LPS stimulation measured after 20 hrs by ELISA; assay type: functional, cell-based
Osteoclast [21] = assay: Inhibition of human osteoclast degradation of bone assessed as bone slice resorbed at 10 uM after 3 days by immunocytochemistry (reference value: 26.6 +/- 4.7 %); assay type: functional; details: 72 h
[22] = Growth inhibition of serum-stimulated human MDA231 cells after 3 days by spectrophotometry; assay type: functional, cell-based; details: MDA-MB-231, 72 h; summary of the method: as §3
Rattus norvegicus [23] = species: Rattus norvegicus; assay: Inhibition of PTH-induced Wistar rat calvarial bone degradation assessed as reduction in DPPD level in media at 0.1 uM after 48 hrs; assay type: functional; summary of the method: as §5
[24] = Inhibition of PTH-induced Wistar rat fetal long bone degradation assessed as labeled 45Ca release in to media at 0.1 to 0.3 uM after 48 hrs by liquid scintillation spectrometry; assay type: functional
Summary of the method: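 Fetal rat long bones preloaded with 45CaCl2 and incubated for 24 h. PTH and compound then added; release of labelled calcium into the medium measured 48 h later.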

[25] = target: Protein kinase C alpha type (Homo sapiens, UniProt P17252); assay: Inhibition of human PKCa catalytic domain after by scintillation counting; summary of the method: as §4
Monocyte [26] = assay: Effect on LPS-induced TNF production in human monocytes at 0.03906 to 20 uM preincubated for 30 mins before LPS stimulation measured after 20 hrs by ELISA; assay type: functional, cell-based

Protein kinase C beta type, sequence (P05771 whole entry, the tested form may be a part): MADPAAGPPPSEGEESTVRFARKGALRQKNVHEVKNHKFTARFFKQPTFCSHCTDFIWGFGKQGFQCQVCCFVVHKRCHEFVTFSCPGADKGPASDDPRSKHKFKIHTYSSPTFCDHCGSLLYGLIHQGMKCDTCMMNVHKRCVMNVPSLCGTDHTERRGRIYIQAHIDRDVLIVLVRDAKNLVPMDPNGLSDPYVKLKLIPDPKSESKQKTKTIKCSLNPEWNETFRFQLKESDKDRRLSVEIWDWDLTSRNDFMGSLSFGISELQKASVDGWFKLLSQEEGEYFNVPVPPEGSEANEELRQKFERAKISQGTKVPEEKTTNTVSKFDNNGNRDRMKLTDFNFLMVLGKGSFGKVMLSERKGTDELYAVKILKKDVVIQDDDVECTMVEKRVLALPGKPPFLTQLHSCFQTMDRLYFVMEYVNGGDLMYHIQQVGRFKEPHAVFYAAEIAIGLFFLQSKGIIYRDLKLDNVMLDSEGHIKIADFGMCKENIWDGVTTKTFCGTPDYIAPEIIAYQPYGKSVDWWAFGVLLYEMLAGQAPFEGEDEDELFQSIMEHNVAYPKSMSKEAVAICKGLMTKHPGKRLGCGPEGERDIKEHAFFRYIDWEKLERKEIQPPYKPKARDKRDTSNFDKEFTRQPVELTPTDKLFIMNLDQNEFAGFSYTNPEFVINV

COc1ccc(COc2ccc(Cc3cnc(N)nc3N)cc2OC)cc1 [GW632580X]
growth inhibition (GI) (NFS-60 [1]): Active
Activity (Monocyte [2]): inactive
inhibition in vivo at 80 mg/kg (Mus musculus [3]): 45%
inhibition in vivo at 40 mg/kg (Mus musculus [4]): -6%
IC50 (NCI-N87): > 30 µM
growth inhibition (GI) (NFS-60 [5]): Dose-dependent effect
IC50 [6]: 0.33 µM
inhibition in vivo at 20 mg/kg (Mus musculus [7]): 17%
bone resorption (%) at 1 µM (Osteoclast [8]): 3.3%
IC50 [9]: > 13 µM
Activity (Osteoclast [10]): 34 /cm2
inhibition (Mus musculus [11]): tde
Activity [12]: inactive
fraction unbound at 3 µM [13]: 0.07
inhibition (Rattus norvegicus [14]): Active
inhibition of growth at 1 µM (Monocyte [15]): 100%
inhibition (Mus musculus [16]): Active
inhibition in vivo at 20 mg/kg (Mus musculus [17]): 8%
Activity (Macrophage [18]): inactive
inhibition of growth at 1 µM (Monocyte [19]): 80%
IC50 (A549): > 30 µM
Activity (Macrophage [20]): inactive
bone resorption (%) at 10 µM (Osteoclast [21]): 1.2%
IC50 [22]: > 30 µM
inhibition (Rattus norvegicus [23]): 80%
inhibition (INH) [24]: 30%
IC50 [25]: > 13 µM
Activity (Monocyte [26]): inactive
